In the M2OR odorant receptor database:

What was measured:
Conditions in all cases: stereoisomer not certain
UniProt Q8VGC6 = target: T1, UniProt Q8VGC6
T1 sequence (whole entry): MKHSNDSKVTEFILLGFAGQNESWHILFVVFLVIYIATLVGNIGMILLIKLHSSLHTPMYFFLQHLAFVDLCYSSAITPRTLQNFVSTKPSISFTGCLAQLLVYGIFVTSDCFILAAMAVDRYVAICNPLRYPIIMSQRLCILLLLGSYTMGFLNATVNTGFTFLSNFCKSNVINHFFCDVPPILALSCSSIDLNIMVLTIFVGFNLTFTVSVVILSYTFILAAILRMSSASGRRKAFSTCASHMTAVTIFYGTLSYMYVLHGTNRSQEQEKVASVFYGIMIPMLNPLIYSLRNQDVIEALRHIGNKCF
Summary of the method: (§1)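 Each entry records the cell line, G-protein, co-transfected protein and tags used. Methods varied with the source, often transient luciferase assays in mammalian cell lines. A receptor–molecule pair is called responsive (active) if the original authors judged its signal statistically different from baseline and non-responsive (inactive) otherwise.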

UniProt Q8VGD7 = target: T2, UniProt Q8VGD7
T2 sequence (whole entry): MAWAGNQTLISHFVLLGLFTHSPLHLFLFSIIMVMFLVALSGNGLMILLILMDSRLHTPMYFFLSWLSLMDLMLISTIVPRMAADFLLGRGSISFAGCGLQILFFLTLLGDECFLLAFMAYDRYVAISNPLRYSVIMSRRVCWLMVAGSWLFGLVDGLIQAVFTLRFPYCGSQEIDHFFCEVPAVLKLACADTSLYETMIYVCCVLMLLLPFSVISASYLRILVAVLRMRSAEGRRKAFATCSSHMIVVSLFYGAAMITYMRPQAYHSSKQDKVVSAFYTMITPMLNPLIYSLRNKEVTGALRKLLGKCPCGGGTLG
Summary of the method: as §1

UniProt Q8VGH1 = target: T3, UniProt Q8VGH1
T3 sequence (whole entry): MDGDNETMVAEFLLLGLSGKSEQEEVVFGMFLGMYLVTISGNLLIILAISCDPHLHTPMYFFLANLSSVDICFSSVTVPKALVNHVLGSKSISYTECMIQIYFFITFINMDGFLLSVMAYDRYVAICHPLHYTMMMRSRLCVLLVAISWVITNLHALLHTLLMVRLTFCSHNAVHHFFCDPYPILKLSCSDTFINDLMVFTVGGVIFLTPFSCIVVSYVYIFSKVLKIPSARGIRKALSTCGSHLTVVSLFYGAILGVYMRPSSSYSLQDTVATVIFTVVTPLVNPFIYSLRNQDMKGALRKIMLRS
Summary of the method: as §1

UniProt Q8VGJ1 = target: T4, UniProt Q8VGJ1
T4 sequence (whole entry): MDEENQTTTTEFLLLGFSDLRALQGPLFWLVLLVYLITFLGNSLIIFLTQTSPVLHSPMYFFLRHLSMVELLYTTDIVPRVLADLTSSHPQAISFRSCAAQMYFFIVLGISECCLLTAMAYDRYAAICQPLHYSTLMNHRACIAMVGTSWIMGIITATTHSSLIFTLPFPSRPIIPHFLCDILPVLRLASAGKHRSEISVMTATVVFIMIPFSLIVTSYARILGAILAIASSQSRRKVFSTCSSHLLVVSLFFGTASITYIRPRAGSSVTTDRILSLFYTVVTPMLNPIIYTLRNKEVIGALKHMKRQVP
Summary of the method: as §1

UniProt Q8VGJ3 = target: T5, UniProt Q8VGJ3
T5 sequence (whole entry): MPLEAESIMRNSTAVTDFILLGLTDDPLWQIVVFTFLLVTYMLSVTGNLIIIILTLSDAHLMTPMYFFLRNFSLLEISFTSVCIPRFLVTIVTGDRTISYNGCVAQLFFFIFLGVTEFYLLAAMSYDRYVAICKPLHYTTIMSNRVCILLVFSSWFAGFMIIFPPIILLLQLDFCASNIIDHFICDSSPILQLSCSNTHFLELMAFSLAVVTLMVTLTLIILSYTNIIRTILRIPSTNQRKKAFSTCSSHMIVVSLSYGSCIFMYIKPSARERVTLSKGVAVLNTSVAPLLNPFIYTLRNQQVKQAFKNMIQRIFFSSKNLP
Summary of the method: as §1

UniProt Q8VGJ5 = target: T6, UniProt Q8VGJ5
T6 sequence (whole entry): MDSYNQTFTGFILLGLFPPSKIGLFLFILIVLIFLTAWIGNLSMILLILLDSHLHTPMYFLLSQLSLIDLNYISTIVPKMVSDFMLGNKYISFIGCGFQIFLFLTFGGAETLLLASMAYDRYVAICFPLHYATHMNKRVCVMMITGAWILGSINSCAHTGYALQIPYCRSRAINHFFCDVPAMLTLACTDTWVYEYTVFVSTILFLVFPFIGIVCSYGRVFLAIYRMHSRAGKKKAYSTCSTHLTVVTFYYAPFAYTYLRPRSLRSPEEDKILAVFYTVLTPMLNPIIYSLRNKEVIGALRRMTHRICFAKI
Summary of the method: as §1

UniProt Q8VGL0 = target: T7, UniProt Q8VGL0
T7 sequence (whole entry): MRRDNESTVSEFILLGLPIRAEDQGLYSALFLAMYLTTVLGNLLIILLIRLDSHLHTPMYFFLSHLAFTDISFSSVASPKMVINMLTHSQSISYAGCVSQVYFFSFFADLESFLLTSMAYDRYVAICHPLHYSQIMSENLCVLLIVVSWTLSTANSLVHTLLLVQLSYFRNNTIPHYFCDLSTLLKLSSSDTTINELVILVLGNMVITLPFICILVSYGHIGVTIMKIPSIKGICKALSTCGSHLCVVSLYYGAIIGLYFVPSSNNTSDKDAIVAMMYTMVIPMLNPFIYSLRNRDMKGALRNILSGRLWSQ
Summary of the method: as §1

UniProt Q8VGL7 = target: T8, UniProt Q8VGL7
T8 sequence (whole entry): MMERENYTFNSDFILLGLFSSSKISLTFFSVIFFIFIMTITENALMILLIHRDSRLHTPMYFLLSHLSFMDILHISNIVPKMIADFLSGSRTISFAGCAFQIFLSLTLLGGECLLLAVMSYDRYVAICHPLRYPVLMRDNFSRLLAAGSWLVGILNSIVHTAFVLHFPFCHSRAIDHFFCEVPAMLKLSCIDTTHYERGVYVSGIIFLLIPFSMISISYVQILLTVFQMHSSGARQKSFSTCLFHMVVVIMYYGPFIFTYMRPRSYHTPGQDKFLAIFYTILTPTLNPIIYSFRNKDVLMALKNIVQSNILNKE
Summary of the method: as §1

UniProt Q8VGM2 = target: T9, UniProt Q8VGM2
T9 sequence (whole entry): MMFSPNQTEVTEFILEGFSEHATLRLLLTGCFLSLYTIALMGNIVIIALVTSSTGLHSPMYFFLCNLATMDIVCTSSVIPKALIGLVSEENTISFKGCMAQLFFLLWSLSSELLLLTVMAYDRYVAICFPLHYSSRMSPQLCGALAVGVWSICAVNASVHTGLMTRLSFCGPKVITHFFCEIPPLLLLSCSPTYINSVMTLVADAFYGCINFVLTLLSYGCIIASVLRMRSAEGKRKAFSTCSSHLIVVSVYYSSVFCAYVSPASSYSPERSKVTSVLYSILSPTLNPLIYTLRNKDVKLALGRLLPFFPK
Summary of the method: as §1

UniProt Q8VGP6 = target: T10, UniProt Q8VGP6
T10 sequence (whole entry): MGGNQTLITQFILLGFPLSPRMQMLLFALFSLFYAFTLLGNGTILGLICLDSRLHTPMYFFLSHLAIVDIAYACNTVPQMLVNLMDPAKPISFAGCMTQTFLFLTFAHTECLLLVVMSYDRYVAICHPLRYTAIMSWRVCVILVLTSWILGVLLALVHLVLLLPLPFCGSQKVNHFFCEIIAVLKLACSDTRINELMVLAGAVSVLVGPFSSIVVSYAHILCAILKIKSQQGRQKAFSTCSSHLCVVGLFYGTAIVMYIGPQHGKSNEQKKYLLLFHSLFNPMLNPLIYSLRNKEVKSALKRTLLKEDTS
Summary of the method: as §1

UniProt Q8VGQ3 = target: T11, UniProt Q8VGQ3
T11 sequence (whole entry): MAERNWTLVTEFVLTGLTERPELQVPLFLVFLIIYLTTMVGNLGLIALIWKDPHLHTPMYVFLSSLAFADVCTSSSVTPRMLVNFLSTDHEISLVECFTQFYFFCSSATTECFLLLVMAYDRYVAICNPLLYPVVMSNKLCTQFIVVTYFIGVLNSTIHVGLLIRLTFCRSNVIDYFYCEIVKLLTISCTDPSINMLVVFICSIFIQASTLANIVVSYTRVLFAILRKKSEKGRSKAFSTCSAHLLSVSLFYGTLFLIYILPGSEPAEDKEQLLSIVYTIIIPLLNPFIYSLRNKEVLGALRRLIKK
Summary of the method: as §1

UniProt Q8VGT4 = target: T12, UniProt Q8VGT4
T12 sequence (whole entry): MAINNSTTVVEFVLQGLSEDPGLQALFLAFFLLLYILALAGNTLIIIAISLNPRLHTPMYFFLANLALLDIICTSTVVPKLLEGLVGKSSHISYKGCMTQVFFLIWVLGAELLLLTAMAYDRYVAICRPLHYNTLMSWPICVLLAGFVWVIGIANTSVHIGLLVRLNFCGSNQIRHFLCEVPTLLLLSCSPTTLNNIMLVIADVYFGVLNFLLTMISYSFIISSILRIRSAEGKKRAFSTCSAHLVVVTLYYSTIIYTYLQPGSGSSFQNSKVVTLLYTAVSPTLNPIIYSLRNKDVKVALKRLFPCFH
Summary of the method: as §1

UniProt Q8VGU3 = target: T13, UniProt Q8VGU3
T13 sequence (whole entry): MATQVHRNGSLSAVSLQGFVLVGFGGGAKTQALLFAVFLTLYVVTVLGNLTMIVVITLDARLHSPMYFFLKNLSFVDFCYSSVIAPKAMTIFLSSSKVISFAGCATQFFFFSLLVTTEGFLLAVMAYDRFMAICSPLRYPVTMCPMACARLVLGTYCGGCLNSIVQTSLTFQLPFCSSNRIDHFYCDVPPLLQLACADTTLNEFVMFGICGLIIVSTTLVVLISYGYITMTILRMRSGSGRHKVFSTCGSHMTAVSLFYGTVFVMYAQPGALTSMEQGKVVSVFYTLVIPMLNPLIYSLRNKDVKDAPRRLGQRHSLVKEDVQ
Summary of the method: as §1

UniProt Q8VGV1 = target: T14, UniProt Q8VGV1
T14 sequence (whole entry): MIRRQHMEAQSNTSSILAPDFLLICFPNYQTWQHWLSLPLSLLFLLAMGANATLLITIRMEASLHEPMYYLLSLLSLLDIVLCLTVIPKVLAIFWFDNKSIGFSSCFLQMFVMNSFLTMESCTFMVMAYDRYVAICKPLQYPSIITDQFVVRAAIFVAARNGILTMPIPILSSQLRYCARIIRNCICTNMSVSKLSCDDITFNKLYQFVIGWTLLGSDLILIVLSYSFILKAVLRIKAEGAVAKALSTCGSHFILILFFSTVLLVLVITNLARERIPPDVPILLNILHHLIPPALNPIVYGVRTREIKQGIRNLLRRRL
Summary of the method: as §1

UniProt Q8VGV7 = target: T15, UniProt Q8VGV7
T15 sequence (whole entry): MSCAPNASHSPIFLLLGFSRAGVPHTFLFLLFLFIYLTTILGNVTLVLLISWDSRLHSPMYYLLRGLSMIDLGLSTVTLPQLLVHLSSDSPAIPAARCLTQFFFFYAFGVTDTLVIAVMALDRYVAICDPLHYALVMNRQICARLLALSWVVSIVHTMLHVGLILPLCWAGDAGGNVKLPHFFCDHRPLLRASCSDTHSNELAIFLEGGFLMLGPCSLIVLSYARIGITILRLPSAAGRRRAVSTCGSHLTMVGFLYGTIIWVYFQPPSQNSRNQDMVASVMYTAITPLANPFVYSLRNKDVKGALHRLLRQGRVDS
Summary of the method: as §1

UniProt Q8VGX3 = target: T16, UniProt Q8VGX3
T16 sequence (whole entry): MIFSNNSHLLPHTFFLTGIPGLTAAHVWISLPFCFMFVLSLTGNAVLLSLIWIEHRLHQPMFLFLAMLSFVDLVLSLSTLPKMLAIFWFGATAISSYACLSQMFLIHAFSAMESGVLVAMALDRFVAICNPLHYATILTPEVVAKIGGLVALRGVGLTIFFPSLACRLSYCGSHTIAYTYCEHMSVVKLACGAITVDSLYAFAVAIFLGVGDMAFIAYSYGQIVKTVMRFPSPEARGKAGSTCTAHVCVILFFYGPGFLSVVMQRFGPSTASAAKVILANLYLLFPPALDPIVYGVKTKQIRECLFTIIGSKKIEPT
Summary of the method: as §1

UniProt Q8VGX5 = target: T17, UniProt Q8VGX5
T17 sequence (whole entry): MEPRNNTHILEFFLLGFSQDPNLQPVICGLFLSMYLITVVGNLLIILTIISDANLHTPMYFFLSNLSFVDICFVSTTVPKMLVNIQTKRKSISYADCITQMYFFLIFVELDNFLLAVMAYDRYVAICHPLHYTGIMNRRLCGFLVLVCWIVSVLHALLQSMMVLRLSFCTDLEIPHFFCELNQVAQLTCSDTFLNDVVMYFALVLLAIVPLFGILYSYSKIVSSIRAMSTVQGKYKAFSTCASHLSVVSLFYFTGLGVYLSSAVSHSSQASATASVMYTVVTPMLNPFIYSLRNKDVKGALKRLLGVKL
Summary of the method: as §1

SMILES	odorant receptor agonist call (UniProt Q8VGC6)	odorant receptor agonist call (UniProt Q8VGD7)	odorant receptor agonist call (UniProt Q8VGH1)	odorant receptor agonist call (UniProt Q8VGJ1)	odorant receptor agonist call (UniProt Q8VGJ3)	odorant receptor agonist call (UniProt Q8VGJ5)	odorant receptor agonist call (UniProt Q8VGL0)	odorant receptor agonist call (UniProt Q8VGL7)	odorant receptor agonist call (UniProt Q8VGM2)	odorant receptor agonist call (UniProt Q8VGP6)	odorant receptor agonist call (UniProt Q8VGQ3)	odorant receptor agonist call (UniProt Q8VGT4)	odorant receptor agonist call (UniProt Q8VGU3)	odorant receptor agonist call (UniProt Q8VGV1)	odorant receptor agonist call (UniProt Q8VGV7)	odorant receptor agonist call (UniProt Q8VGX3)	odorant receptor agonist call (UniProt Q8VGX5)
CCCCOC=O	inactive	inactive	inactive	inactive	inactive	inactive	inactive	inactive	inactive	inactive	inactive	inactive	inactive	inactive	inactive	inactive	inactive
CC(=O)Oc1ccccc1	active	inactive	inactive	inactive	inactive	inactive	inactive	inactive	inactive	inactive	inactive	inactive	inactive	inactive	inactive	inactive	active
